Experimental data: ChEMBL document CHEMBL1139008, “Synthesis and antiviral evaluation of alkoxyalkyl derivatives of 9-(S)-(3-hydroxy-2-phosphonomethoxypropyl)adenine against cytomegalovirus and orthopoxviruses” (J Med Chem, 2006)

Columns and labels:
Murid betaherpesvirus 1 = assay: Antiviral activity against MCMV Smith replication; assay type: functional, organism-based; settings: Murid betaherpesvirus 1, Smith
How it was run: (§1)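 Plaque reduction used HCMV AD-169 in HFF cells (plated 2 days ahead) or MCMV Smith in MEF cells (plated 1 day ahead), at 20-30 PFU/well in triplicate with 1 h adsorption. Infected cells were then given MEM (2% FBS) with compound diluted 1:5 from 100 µM. Plates ran 7 days (MCMV) or 8 days (HCMV) at 37 °C, followed by 6 h neutral red staining. EC50 is the concentration giving 50% plaque reduction.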

Cowpox virus = assay: Antiviral activity against Cowpox virus Brighton replication in HFF cells; assay type: functional, organism-based
Human betaherpesvirus 5 = assay: Antiviral activity against HCMV AD-169 replication; assay type: functional, organism-based; settings: Human betaherpesvirus 5, AD-169; how it was run: as §1
Vaccinia virus = assay: Antiviral activity against Vaccinia virus Copenhagen replication in HFF cells; assay type: functional, organism-based; settings: Orthopoxvirus vaccinia
HFF [1] = assay: Selectivity index, CC50 in HFF cell/ EC50 against cowpox virus; assay type: functional
How it was run: (§2)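 Selectivity index is the ratio of CC50 (HFF neutral red uptake) to EC50 from the matching plaque reduction assay.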

HFF [2] = assay: Selectivity index, CC50 in HFF cell/ EC50 against MCMV; assay type: functional; how it was run: as §2
HFF [3] = assay: Selectivity index, CC50 in HFF cell/ EC50 against vaccinia virus; assay type: functional; how it was run: as §2
HFF [4] = assay: Cytotoxicity against HFF cell; assay type: functional; settings: Homo sapiens
HFF [5] = assay: Selectivity index, CC50 in HFF cell/ EC50 against HCMV; assay type: functional; how it was run: as §2

## CCCCCCCCCCCCCCCCCCOCCOP(=O)(O)CO[C@H](CO)Cn1ccc(N)nc1=O
Murid betaherpesvirus 1
  EC50: 1 nM
Cowpox virus
  EC50: 300 nM
Human betaherpesvirus 5
  EC50: 0.9 nM
Vaccinia virus
  EC50: 200 nM

## CCCCCCCC/C=C\CCCCCCCCOCCCOP(=O)([O-])CO[C@H](CO)Cn1cnc2c(N)ncnc21.[Na+]
Murid betaherpesvirus 1
  EC50: 100 nM
Cowpox virus
  EC50: 34 nM
HFF [1]
  Selectivity index: 2200
Human betaherpesvirus 5
  EC50: 3 nM
HFF [2]
  Selectivity index: 750
Vaccinia virus
  EC50: 18 nM
HFF [3]
  Selectivity index: 4156
HFF [4]
  CC50: 74800 nM
HFF [5]
  Selectivity index: 25000

## Nc1ccn(C[C@@H](CO)OCP(=O)(O)O)c(=O)n1.O.O [CIDOFOVIR]
Murid betaherpesvirus 1
  EC50: 40 nM
Cowpox virus
  EC50: 30700 nM
HFF [1]
  Selectivity index: >10.3
Human betaherpesvirus 5
  EC50: 1200 nM
HFF [2]
  Selectivity index: >7925
Vaccinia virus
  EC50: 25300 nM
HFF [3]
  Selectivity index: >12.5
HFF [4]
  CC50: > 317000 nM
HFF [5]
  Selectivity index: >264

## CCCCCCCCCCCCCCCCOCCCOP(=O)(O)CO[C@H](CO)Cn1ccc(N)nc1=O [BRINCIDOFOVIR]
Murid betaherpesvirus 1
  EC50: 0.9 nM
Cowpox virus
  EC50: 60 nM
Human betaherpesvirus 5
  EC50: 0.9 nM
Vaccinia virus
  EC50: 80 nM

## CCCCCCCC/C=C\CCCCCCCCOCCOP(=O)([O-])CO[C@H](CO)Cn1cnc2c(N)ncnc21.[Na+]
Murid betaherpesvirus 1
  EC50: 40 nM
Cowpox virus
  EC50: 7 nM
HFF [1]
  Selectivity index: 900
Human betaherpesvirus 5
  EC50: 3 nM
HFF [2]
  Selectivity index: 158
Vaccinia virus
  EC50: 3 nM
HFF [3]
  Selectivity index: 2100
HFF [4]
  CC50: 6300 nM
HFF [5]
  Selectivity index: 2100

## CCCCCCCCCCCCCCCCOCCCOP(=O)([O-])CO[C@H](CO)Cn1cnc2c(N)ncnc21.[Na+]
Murid betaherpesvirus 1
  EC50: 2 nM
HFF [1]
  Selectivity index: 485
Human betaherpesvirus 5
  EC50: 3 nM
HFF [2]
  Selectivity index: 485
HFF [3]
  Selectivity index: 970
HFF [4]
  CC50: 9700 nM
HFF [5]
  Selectivity index: 3233

## Nc1ncnc2c1ncn2C[C@@H](CO)OCP(=O)(O)O
Murid betaherpesvirus 1
  EC50: 160 nM
HFF [1]
  Selectivity index: >72
Human betaherpesvirus 5
  EC50: 820 nM
HFF [2]
  Selectivity index: >181
HFF [3]
  Selectivity index: >107
HFF [4]
  CC50: > 289000 nM
HFF [5]
  Selectivity index: >352

## CCCCCCCCCCCCCCCCCCOCCOP(=O)([O-])CO[C@H](CO)Cn1cnc2c(N)ncnc21.[Na+]
Murid betaherpesvirus 1
  EC50: 3 nM
HFF [1]
  Selectivity index: 75
Human betaherpesvirus 5
  EC50: 3 nM
HFF [2]
  Selectivity index: 500
HFF [3]
  Selectivity index: 150
HFF [4]
  CC50: 1500 nM
HFF [5]
  Selectivity index: 500
